Source: PubChem (Broad Institute)
Compounds with a hit are over-represented: about 2.9% of the library has one in this group of screens.
S100A4 MyoIIA: inhibitors of S100A4-myosin IIA peptide binding, primary screen, biochemical, fluorescence polarization, TAMRA-MyoIIA peptide | Protein S100-A4 (Homo sapiens), P26447 | inhibition, % at 10.7 µM | hit rate 0.14% among 360,000 | AID 652163, 2013;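 active = mean inhibition of at least 70% across replicates, with every replicate also reaching that level; inconclusive = mean inhibition reaches 70% but some replicates fall short; inactive = mean inhibition below 70%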
Target sequence (P26447 whole entry, looked up): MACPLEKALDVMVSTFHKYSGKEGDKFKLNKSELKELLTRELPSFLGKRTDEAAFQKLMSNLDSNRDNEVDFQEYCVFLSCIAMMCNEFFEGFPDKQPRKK
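Test system: S100A4 monomer protein. Medium: HEPES buffer with Ca2+, pH 7.2. Reagent: fluorescent myosin IIA peptide, 5 nM. Compound dosing: single-point compound testing. Timing: 5 min between mix addition and reading. Benchmarks: DMSO neutral and TFP positive wells.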
DENV2 CPE: inhibitors of DENV2 cytopathic effect, primary screen, cell-based, plate reader, single concentration; DENV2-infected cells, cytopathic effect rescue; CPE inhibition, % at 9.99 µM; hit rate 1.7% among 350,000; AID 651640, 2012; in the data active = CPE inhibition above about 20%, passing the limit was not always enough; inconclusive = no clear call, values can overlap the other calls; tested in BHK-21 cells;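 note: 0% = median of neutral control wells and 100% = median of positive control wells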
PGC1a acetyl inh: inhibitors of PGC1a acetylation signal, primary screen, cell-based, U2OS, AlphaScreen, inhibitor mode | AlphaScreen anti-acetyl-lysine; with virally co-expressed GCN5 acetyltransferase | inhibition, % at 15.6 µM | hit rate 0.17% among 350,000 | AID 651687, 2012;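 active = every replicate shows inhibition of at least 40%; inconclusive = mean inhibition at least 40% but some replicate below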;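 note: 0% = neutral control wells and 100% = positive control wells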
Statin myotox sup: suppressors of statin myotoxicity in C2C12 myotubes, primary screen, cell-based, single point, plate reader. C2C12 myotubes + simvastatin, ATP luminescence, 48 h; scaled: DMSO 0, geranylgeraniol control 100. rescue of ATP level, % at 7.49 µM. hit rate 0.78% among 330,000;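 active = mean ATP rescue above about 67%, or every replicate alone reaching that limit, limit read from the data, passing the limit was not always enough; inconclusive = no clear call, values can overlap the other calls; inactive = mean under the limit and some replicate under it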;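 note: myotubes were challenged with 10 µM simvastatin during compound exposure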
SIRT5 block: SIRT5 desuccinylase inhibitors, primary screen, biochemical, fluorescence imaging, single point, set 5. inhibition, % at 15 µM. AID 652115, 2013. Purified SirT5, succinyl-peptide AMC, trypsin-coupled fluorescence. hit rate 1.1% among 330,000; in the data active = inhibition above about 15%; inconclusive = no clear call, values can overlap the other calls
Target sequence (Q9NXA8 whole entry, looked up): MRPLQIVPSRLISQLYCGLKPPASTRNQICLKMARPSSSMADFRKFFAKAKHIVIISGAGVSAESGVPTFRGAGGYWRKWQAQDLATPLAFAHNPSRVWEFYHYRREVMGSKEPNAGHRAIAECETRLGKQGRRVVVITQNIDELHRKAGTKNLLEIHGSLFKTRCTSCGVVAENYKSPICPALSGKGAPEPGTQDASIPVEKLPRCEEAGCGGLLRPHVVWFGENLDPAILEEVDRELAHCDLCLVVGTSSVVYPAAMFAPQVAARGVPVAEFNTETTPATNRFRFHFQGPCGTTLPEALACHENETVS
* hit, by the source's call; ! = not active in a repeat.

Results for COc1ccc(NC(=O)N2CC[C@@H]3[C@H]2c2cc(-c4cccc(F)c4)ccc2N(C)[C@H]3CO)cc1 ?
PGC1a acetyl inh: 6; Statin myotox sup: 4

What do the screens show for `COc1ccc(OC(=O)Cc2cccc3ccccc23)cc1`?
S100A4 MyoIIA: 14; DENV2 CPE: -6; PGC1a acetyl inh: 9; Statin myotox sup: 0; SIRT5 block: 15*

What do the screens show for `C[C@H](CO)N1C[C@H](C)[C@H](CN(C)C(=O)Nc2ccc(C(F)(F)F)cc2)OCCCC[C@H](C)Oc2ccc(NS(C)(=O)=O)cc2C1=O`?
S100A4 MyoIIA: -12; DENV2 CPE: inconclusive; PGC1a acetyl inh: 12; SIRT5 block: 3

What do the screens show for `O=C(C[C@H]1C[C@H]2c3cc(NC(=O)CC4CC4)ccc3O[C@H]2[C@H](CO)O1)NCCc1ccccc1`?
S100A4 MyoIIA: 24; DENV2 CPE: 0; PGC1a acetyl inh: 3; Statin myotox sup: -2; SIRT5 block: -3

Results for C[C@H](CO)N1C[C@H](C)[C@@H](CN(C)Cc2ccc(C(F)(F)F)cc2)OCCCC[C@H](C)Oc2ccc(NC(=O)c3ccccc3)cc2C1=O ?
S100A4 MyoIIA: -48; DENV2 CPE: -18; PGC1a acetyl inh: 15; SIRT5 block: -2

How did Cc1ccc(S(=O)(=O)N[C@H]2CC[C@H](CC(=O)NC3CCCCC3)O[C@@H]2CO)cc1 do in these assays?
S100A4 MyoIIA: 2; DENV2 CPE: 9; PGC1a acetyl inh: 5; Statin myotox sup: 3; SIRT5 block: -1

What do the screens show for `CC(C)(O)C#Cc1ccc([C@H]2[C@H](CO)N3CCCCN(C(=O)c4ccc(F)cc4)C[C@@H]23)cc1`?
S100A4 MyoIIA: 104*; DENV2 CPE: 21*; PGC1a acetyl inh: 5; SIRT5 block: 4

Results for C[C@@H]1CN([C@H](C)CO)S(=O)(=O)c2ccc(C#Cc3cccc(F)c3)cc2O[C@@H]1CN(C)CC1CC1 ?
S100A4 MyoIIA: 9; DENV2 CPE: -3; PGC1a acetyl inh: -10; Statin myotox sup: 11; SIRT5 block: 15*

What do the screens show for `C[C@H](CO)N1C[C@H](C)[C@H](CN(C)C(=O)Nc2ccccc2)Oc2ccc(NC(=O)CCCCCC(=O)Nc3ccccc3N)cc2C1=O`?
S100A4 MyoIIA: 4; DENV2 CPE: 52*; PGC1a acetyl inh: 3; SIRT5 block: -4

How did Cc1ccc(NC(=O)CSCC(=O)Nc2ccc(S(=O)(=O)N3CCCC3)cc2)cc1 do in these assays?
S100A4 MyoIIA: -5; DENV2 CPE: -4; SIRT5 block: 2

How did C[C@@H]1CN([C@H](C)CO)C(=O)c2cc(NC(=O)Nc3ccc(C(F)(F)F)cc3)ccc2O[C@@H]1CN(C)Cc1ccccc1 do in these assays?
S100A4 MyoIIA: 4; DENV2 CPE: 83*; PGC1a acetyl inh: 1; Statin myotox sup: 0; SIRT5 block: -3

What do the screens show for `C(=C(c1ccccc1)c1ccccc1)c1ccccn1`?
S100A4 MyoIIA: 2; DENV2 CPE: 54*; PGC1a acetyl inh: -21; Statin myotox sup: 1

How did COc1ccc(CN(C)C[C@H]2Oc3ccc(NS(=O)(=O)c4ccccc4)cc3CC(=O)N([C@@H](C)CO)C[C@H]2C)cc1 do in these assays?
S100A4 MyoIIA: 0; DENV2 CPE: 0; PGC1a acetyl inh: 13; Statin myotox sup: -3; SIRT5 block: 0

What do the screens show for `C[C@@H]1CCCCO[C@@H](CN(C)CC2CCCCC2)[C@@H](C)CN([C@H](C)CO)C(=O)c2cc(NC(=O)CCC(F)(F)F)ccc2O1`?
DENV2 CPE: 63*; PGC1a acetyl inh: -1

How did Cc1nnc2n(-c3ccccc3)c(=O)c3c4c(sc3n12)COC(C)(C)C4 do in these assays?
PGC1a acetyl inh: -4; Statin myotox sup: 105*

What do the screens show for `Cc1nc(/N=C\c2ccc(N(C)C)cc2)sc1C`?
S100A4 MyoIIA: -5; DENV2 CPE: 33*; PGC1a acetyl inh: 17; Statin myotox sup: -4; SIRT5 block: -5

What do the screens show for `COc1ccc(S(=O)(=O)N(C)C[C@H]2OCCCC[C@@H](C)Oc3ccc(NC(=O)Nc4ccc(C(F)(F)F)cc4)cc3C(=O)N([C@H](C)CO)C[C@H]2C)cc1`?
S100A4 MyoIIA: -4; DENV2 CPE: 6; PGC1a acetyl inh: -4; Statin myotox sup: -204; SIRT5 block: 0

How did CCc1ccc(NC(=O)COc2ccc3c(c2)OCO3)cc1 do in these assays?
S100A4 MyoIIA: -3; DENV2 CPE: 47*; PGC1a acetyl inh: -6; SIRT5 block: -2

How did COC(=O)C(Cc1ccc(OC(=O)c2ccc(Cl)cc2)cc1)N1Cc2ccccc2C1=O (centres undefined) do in these assays?
PGC1a acetyl inh: 7; Statin myotox sup: 84*

What do the screens show for `CO[C@@H]1CN(C)C(=O)c2cc(NC(=O)CC(F)(F)F)ccc2OC[C@H](C)N(C(=O)c2ccccc2F)C[C@H]1C`?
DENV2 CPE: -5; PGC1a acetyl inh: 5

What do the screens show for `COc1ccc(C#Cc2cnc3c(c2)C(=O)N([C@H](C)CO)C[C@H](C)[C@H](CN(C)Cc2cccc(C(F)(F)F)c2)O3)cc1OC`?
S100A4 MyoIIA: 5; DENV2 CPE: 17; PGC1a acetyl inh: -30; Statin myotox sup: 152*; SIRT5 block: 1

How did Cn1c(=O)c2ncn(CC(=O)Nc3ccc4c5c(cccc35)CC4)c2n(C)c1=O do in these assays?
PGC1a acetyl inh: -15; Statin myotox sup: 30

How did CO[C@H](CN(C)Cc1ccc2c(c1)OCO2)[C@@H](C)CN(C(=O)c1ccccc1)[C@@H](C)CO do in these assays?
S100A4 MyoIIA: 9; DENV2 CPE: 6; PGC1a acetyl inh: 1; Statin myotox sup: 6; SIRT5 block: 2

Results for Cc1cc(N2CC(C(=O)O)CC2=O)ccc1Br (centres undefined) ?
PGC1a acetyl inh: 11; Statin myotox sup: 76*

Results for CC1CN(C(=O)N[C@@H](Cc2ccccc2)C(=O)O)CC(C)O1 (some centres undefined) ?
PGC1a acetyl inh: -19; Statin myotox sup: 86*

Results for CN(C)CC(=O)N1[C@H](CO)[C@@H](c2ccccc2)C12CN(C(=O)C1CCCC1)C2 ?
S100A4 MyoIIA: 14; DENV2 CPE: 51*; SIRT5 block: 19*

How did COC(=O)CSc1nc2c(cnn2-c2ccc(F)cc2)c(=O)[nH]1 do in these assays?
S100A4 MyoIIA: -3; DENV2 CPE: -1; PGC1a acetyl inh: 0; Statin myotox sup: 5; SIRT5 block: -1

Results for O=C(Cc1ccccn1)NCC[C@@H]1CC[C@@H](NC(=O)Nc2ccc(C(F)(F)F)cc2)[C@H](CO)O1 ?
S100A4 MyoIIA: -13; DENV2 CPE: 1; PGC1a acetyl inh: -2; Statin myotox sup: -9; SIRT5 block: 2
